Measured values: paper PMC3623729 (Journal of medicinal chemistry, 2013)
“Also recorded” adds a separate entry of the source.

Experiments:
[1] = cited from earlier work
[2] = molecular target: T1, VDR (Homo sapiens, UniProt P11473); assay: VDR ultrafiltration affinity assay; type: binding
T1 sequence (P11473 1-427): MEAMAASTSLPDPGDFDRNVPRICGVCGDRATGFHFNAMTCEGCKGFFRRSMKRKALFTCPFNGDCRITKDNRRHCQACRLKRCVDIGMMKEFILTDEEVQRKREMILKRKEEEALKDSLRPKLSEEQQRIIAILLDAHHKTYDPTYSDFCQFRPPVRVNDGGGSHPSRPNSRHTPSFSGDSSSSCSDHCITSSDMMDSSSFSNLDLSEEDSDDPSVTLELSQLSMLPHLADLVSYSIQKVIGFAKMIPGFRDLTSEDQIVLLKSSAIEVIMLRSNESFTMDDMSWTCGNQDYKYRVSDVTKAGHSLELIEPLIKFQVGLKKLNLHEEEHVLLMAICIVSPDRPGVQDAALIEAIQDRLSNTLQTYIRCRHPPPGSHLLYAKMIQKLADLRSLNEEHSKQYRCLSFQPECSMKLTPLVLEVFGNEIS
In short: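 Commercial VDR in storage buffer incubated with test ligand for 30 min at 37 °C, dark, shaking. Ultrafiltered at 12,000 × g, 4 °C, rinsed with ice-cold 50 mM ammonium acetate, 0.1 mM NaCl, pH 8.0. Bound ligand released in methanol with genistein internal standard, dried under N2, analysed by LC-ion trap TOF MS, both polarities, m/z 100–1500. Controls were boiled hVDR or no protein, with lithocholic acid and curcumin as positives.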

[3] = molecular target: T1, VDR; assay: Competitive binding against curcumin for VDR; conditions: equimolar concentration
[4] = molecular target: T2, human RXRα (Homo sapiens, UniProt P19793); assay: RXRE-luciferase reporter gene assay; type: cell-based; conditions: for Max IR: maximum induction ratio observed: compounds tested at variable concentrations
T2 sequence (P19793 1-462): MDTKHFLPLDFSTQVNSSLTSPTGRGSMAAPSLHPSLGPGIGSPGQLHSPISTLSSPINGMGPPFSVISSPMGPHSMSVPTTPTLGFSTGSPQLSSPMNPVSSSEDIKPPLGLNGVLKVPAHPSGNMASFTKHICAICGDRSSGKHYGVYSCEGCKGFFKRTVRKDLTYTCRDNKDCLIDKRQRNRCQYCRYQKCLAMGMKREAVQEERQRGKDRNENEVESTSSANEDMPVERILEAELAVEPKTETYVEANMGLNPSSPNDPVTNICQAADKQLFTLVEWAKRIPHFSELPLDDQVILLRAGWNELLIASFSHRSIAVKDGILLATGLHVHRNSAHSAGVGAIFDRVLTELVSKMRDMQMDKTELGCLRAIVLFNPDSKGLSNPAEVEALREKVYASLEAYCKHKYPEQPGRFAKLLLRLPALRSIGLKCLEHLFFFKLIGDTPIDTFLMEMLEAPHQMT

[5] = tested on: MCF-7 breast cancer cells; conditions: cited from earlier work
[6] = tested on: COS-1 cells; assay: % Cell Survival; type: cell-based; conditions: concentration not given

| SMILES | Positive VDR signal [2] | RXR activity in words (active / inactive) [4] | further results |
| --- | --- | --- | --- |
| NCCCn1c2c(c3ccc(N)cc3c1=O)C(=O)c1ccccc1-2 [Compound 3, 3-Amino-6-(3'-aminopropyl)-5H-indeno[1,2-c]isoquinoline-5,11-(6H)dione] | 1903415 | high activity | metabolism of the ketone group [1]: metabolized to an alcohol, which renders the compound inactive; competition with curcumin for binding to VDR [3]: did not compete; apoptosis in MCF-7 cells [5]: induce apoptosis in MCF-7 breast cancer cells in a dose-dependent manner |
| CCOC(=O)CNc1ccc2c3c(n(CCCN)c(=O)c2c1)-c1ccccc1C3=O [Compound 62] | 152467 | – | – |
| NCCCn1c2c(c3ccccc3c1=O)C(=O)c1ccccc1-2 [Compound 79] | 4013179 | high activity | % Cell Survival ([6]; Table 3): 52.5%; EC50 [4]: 10.2 µM |
| NCCCCn1c2c(c3ccccc3c1=O)C(=O)c1ccccc1-2 [Compound 80] | 3320824 | – | – |
| NCCCCCn1c2c(c3ccccc3c1=O)C(=O)c1ccccc1-2 [Compound 81] | 7877048 | – | – |
| NCCCCCCn1c2c(c3ccccc3c1=O)C(=O)c1ccccc1-2 [Compound 82] | 9397620 | – | – |
| O=C1c2ccccc2-c2c1c1ccc([N+](=O)[O-])cc1c(=O)n2CCCCO [Compound 120, 6-(4-Hydroxybutyl)-3-nitro-5H-indeno[1,2-c]isoquinoline-5,11(6H)-dione] | – | inactive | – |
| CN(C)CCCn1c2c(c3ccc(N)cc3c1=O)C(=O)c1ccccc1-2 [Compound 121, 3-Amino-6-(3-(dimethylamino)propyl)-5H-indeno[1,2-c]isoquinoline-5,11(6H)-dione] | 2011978 | high activity | – |
| Cl.NCCCn1c2c(c3ccc(N)cc3c1=O)Cc1ccccc1-2 [Compound 124, 3-Amino-6-(3-aminopropyl)-6,11-dihydro-5H-indeno[1,2-c]isoquinolin-5-one] | 1422175 | good activity | – |
| CNCCCn1c2c(c3ccc([N+](=O)[O-])cc3c1=O)C(=O)c1ccccc1-2 [Compound 125] | – | detrimental for activity | Max IR: maximum induction ratio observed [4]: NA (NA: Max IR not determined because IR < 2.) |
| CNCCCn1c2c(c3ccc(N)cc3c1=O)C(=O)c1ccccc1-2 [Compound 126] | 2155086 | high activity | – |
| N#Cc1ccc2c3c(n(CCCn4ccnc4)c(=O)c2c1)-c1ccccc1C3=O [Compound 127] | – | inactive; also recorded: lack of activity | – |
| N#Cc1ccc2c3c(n(CCCN4CCOCC4)c(=O)c2c1)-c1ccccc1C3=O [Compound 128] | – | inactive; also recorded: lack of activity | – |
| COc1cc2c3c(n(CCCN)c(=O)c2cc1OC)-c1ccc(F)cc1C3=O [Compound 160] | – | – | Max IR: maximum induction ratio observed [4]: NA (NA: Max IR not determined because IR < 2.) |

The next lines start with results.

| Positive VDR signal [2] | RXR activity in words (active / inactive) [4] | SMILES | further results |
| --- | --- | --- | --- |
| – | active | CN(C)CCCn1c2c(c3ccc(C#N)cc3c1=O)C(=O)c1ccccc1-2 [Compound 129] | – |
| 4875144 | – | CC(=O)Nc1ccc2c3c(n(CCCN)c(=O)c2c1)-c1ccccc1C3=O [Compound 131] | – |
| – | inactive | CC(=O)Nc1ccc2c3c(n(CCCO)c(=O)c2c1)-c1ccccc1C3=O [Compound 132] | % Cell Survival ([6]; Table 7): 90.6%; Max IR: maximum induction ratio observed [4]: NA (NA: Max IR not determined because IR < 2.) |
| – | inactive | O=C1c2ccccc2-c2c1c1ccc([N+](=O)[O-])cc1c(=O)n2CCCCl [Compound 133] | – |
| – | inactive | [N-]=[N+]=NCCCn1c2c(c3ccc([N+](=O)[O-])cc3c1=O)C(=O)c1ccccc1-2 [Compound 134] | – |
| – | detrimental for activity | NCCCn1c2c(c3ccc([N+](=O)[O-])cc3c1=O)C(=O)c1ccccc1-2 [Compound 135] | Max IR: maximum induction ratio observed [4]: NA (NA: Max IR not determined because IR < 2.) |
| – | inactivated | CC(C)(C)OC(=O)NCCCn1c2c(c3ccc(N)cc3c1=O)C(=O)c1ccccc1-2 [Compound 141] | – |
| – | detrimental for activity | CC(=O)NCCCn1c2c(c3ccc([N+](=O)[O-])cc3c1=O)C(=O)c1ccccc1-2 [Compound 143] | – |
| – | significantly reduced the IR | CC(=O)NCCCn1c2c(c3ccc(N)cc3c1=O)C(=O)c1ccccc1-2 [Compound 144] | – |
| – | inactive | O=C1c2ccccc2-c2c1c1ccc([N+](=O)[O-])cc1c(=O)n2CCCO [Compound 145] | – |
| – | inactive | CN(C)c1ccc2c3c(n(CCCN)c(=O)c2c1)-c1ccccc1C3=O [Compound 149] | Max IR: maximum induction ratio observed [4]: NA (NA: Max IR not determined because IR < 2.) |
| – | inactive | O=C1c2ccccc2-c2c1c1ccccc1c(=O)n2CCCO [Compound 151] | Max IR: maximum induction ratio observed [4]: NA (NA: Max IR not determined because IR < 2.) |
